Published values collected from several papers.
Lines come from different studies, so protocols differ.
Target: Bone morphogenetic protein receptor type-1A (BMPR1A, Homo sapiens, UniProt P36894)

Structure (SMILES)	test	setting	remaining binding [%]
CC(=O)N1CCC(c2ccc(C(=O)NC(=N)N)cc2C(F)(F)F)CC1	binding, competition with immobilised ligand	1 µM	100
CCN1CCN(Cc2ccc(C(=O)Nc3ccc(C)c(Oc4ccc5c(c4)CC(=O)N5)c3)cc2C(F)(F)F)CC1	binding, competition with immobilised ligand	1 µM	100
C[C@H]1CCN(c2nccc(-c3cnn4ncccc34)n2)C1	binding	1 µM	68
O=C(NCC1CCOCC1)c1n[nH]cc1NC(=O)c1c(F)cccc1F	binding, competition with immobilised ligand	1 µM	89
Cc1cnn2ncc(-c3ccnc(N(C)C)n3)c2c1	binding	1 µM	100
COc1ncc2cc3ccccc3nc2c1C#N	binding, competition with immobilised ligand	5 µM	94
COc1cnc(Nc2cccc(S(N)(=O)=O)c2)nc1N1CCN(c2ccccc2)CC1	binding, competition with immobilised ligand	1 µM	100
N[C@@H]1CCN(c2nccc(-c3cnn4ncccc34)n2)C1	binding	1 µM	100
COc1cccc(CNC(=O)c2nc3scc(COCc4ccc(C(=O)O)cc4)c3c(=O)[nH]2)c1	cell-free assay, competition with immobilised ligand	1 µM	100
O=C(c1ccc(Nc2nccc(-c3cc4ccccc4s3)n2)cc1)N1CCC(N2CCCC2)CC1	binding, competition with immobilised ligand	1 µM	75
O=C(O)[C@H]1[C@H](Cn2nnc3ccccc3c2=O)CC[C@@H]1C(=O)c1ccc(OCCC2CCOCC2)cc1	binding, competition with immobilised ligand	1 µM	61
CNC(=O)[C@@H]1CC[C@@H](n2c(-c3ccc4cnccc4c3)nc3ccc(C(=O)NCc4cccc(C(N)=O)c4)cc32)C1	binding, competition with immobilised ligand	1 µM	92
CN(c1nccc(-c2cnn3ncccc23)n1)C1CC1	binding	1 µM	78
O=C(NS(=O)(=O)c1ccc(NCC2CCOCC2)c([N+](=O)[O-])c1)c1ccc(N2CCN(Cc3ccc(C(F)(F)F)cc3-c3ccc(Cl)cc3)CC2)cc1Oc1cnc2[nH]ccc2c1	cell-free assay, competition with immobilised ligand	1 µM	81
O=C(NCCCN1CCOCC1)c1ccc(Nc2ncc(Cl)c(-c3ccc(Cl)s3)n2)cc1	binding, competition with immobilised ligand	1 µM	86
C[C@@H](c1ccc(-n2cnc3c(N)ncnc32)cc1)N1CCc2nn(C)c(Cc3ccccc3)c2C1=O	binding, competition with immobilised ligand	0.1 µM	100
C[C@@]1(Cc2ccc(C#N)cc2)C(=O)N(c2cc(Cl)cc(Cl)c2)c2ncc(C(=O)NC3(c4nc(C5CCC5)no4)CC3)n21	binding, competition with immobilised ligand	1 µM	100
O=C(NCCCN1CCOCC1)c1ccc(Nc2nccc(-c3cc4ccccc4s3)n2)cc1	binding, competition with immobilised ligand	1 µM	78
CN(C)c1ncc(F)c(-c2cnn3ncccc23)n1	binding	1 µM	100
Cc1nccc(COC(=O)N2C[C@@H]3[C@@H](CNC(=O)c4ccc5[nH]nnc5c4)[C@@H]3C2)n1	binding, competition with immobilised ligand	1 µM	85
